Converted amounts (≈) assume the structure as drawn.
Experiments:
Escherichia coli [1] = test: Antibacterial activity against Escherichia coli 1005 after 24 hrs; type: functional; conditions: Escherichia coli, 1005, 24 h
Method in brief: (§1)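 Broth microdilution. Mid-log bacteria in MHB at a final (0.5−1) × 10^5 CFU/mL were mixed with equal volumes of peptide serially diluted in 0.2% BSA. Plates were incubated 24 h at 37 °C and read at A492. MIC is the lowest concentration inhibiting 95% of growth. Each test was repeated at least 3 times.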

Salmonella typhimurium [2] = test: Antibacterial activity against Salmonella typhimurium ATCC 14028 after 24 hrs; type: functional, Salmonella enterica subsp. enterica serovar Typhimurium; conditions: Salmonella enterica, ATCC 14028, 24 h; method in brief: as §1
Staphylococcus aureus [3] = test: Antibacterial activity against Staphylococcus aureus ATCC 29213 after 24 hrs; type: functional; conditions: ATCC 29213, 24 h
Method in brief: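 Modified NCCLS broth microdilution. Mid-log bacteria at (0.5−1) × 10^5 CFU/mL in MHB were mixed 1:1 with peptide serially diluted in 0.2% BSA and incubated 24 h at 37 °C. Absorbance was read at 492 nm; MIC is the lowest concentration inhibiting 95% of growth. At least 3 repeats.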

Escherichia coli [4] = test: Bactericidal activity against Escherichia coli ATCC 25922; type: functional; conditions: read-out: MBC99.9
Method in brief: (§2)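 Wells from the 24 h, 37 °C MHB microdilution plates (bacteria at a final (0.5−1) × 10^5 CFU/mL; peptide diluted in 0.2% BSA) were plated on agar and incubated overnight. MBC is the lowest concentration killing >99.9% of cells. Each test was reproduced at least 3 times.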

Escherichia coli [5] = test: Bactericidal activity against Escherichia coli 1005; type: functional; conditions: read-out: MBC99.9; method in brief: as §2
Salmonella typhimurium [6] = test: Bactericidal activity against Salmonella typhimurium ATCC 14028; type: functional, Salmonella enterica subsp. enterica serovar Typhimurium; conditions: Salmonella enterica, read-out: MBC99.9; method in brief: as §2
[7] = Bactericidal activity against Salmonella pullorum ATCC 7913; type: functional, Salmonella enterica subsp. enterica serovar Pullorum; conditions: Salmonella enterica, read-out: MBC99.9; method in brief: as §2
Staphylococcus aureus [8] = test: Bactericidal activity against Staphylococcus aureus ATCC 29213; type: functional; conditions: read-out: MBC99.9; method in brief: as §2
[9] = test system: Staphylococcus epidermidis; test: Bactericidal activity against Staphylococcus epidermidis ATCC 12228; type: functional; conditions: read-out: MBC99.9; method in brief: as §2
Candida albicans [10] = test: Antifungal activity against Candida albicans SP3902 after 48 hrs by broth microdilution method; type: functional; conditions: SP3902, 48 h
Method in brief: (§3)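 Modified CLSI M27-A2 broth microdilution. Yeast at (0.5−1) × 10^3 CFU/mL in MOPS-buffered RPMI 1640 was mixed 1:1 with peptide serially diluted in 0.2% BSA and incubated 48 h at 28 °C. Absorbance was read at 492 nm; MIC is the lowest concentration inhibiting 95% of growth. Triplicate, three biological replicates.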

Candida albicans [11] = test: Antifungal activity against fluconazole-resistant Candida albicans 56214 after 48 hrs by broth microdilution method; type: functional; conditions: Candida albicans, 56214, 48 h; method in brief: as §3
Candida albicans [12] = test: Antifungal activity against Candida albicans 14936 after 48 hrs by broth microdilution method; type: functional; conditions: Candida albicans, 14936, 48 h; method in brief: as §3
Candida parapsilosis [13] = test: Antifungal activity against Candida parapsilosis cgmcc 2.3989 after 48 hrs by broth microdilution method; type: functional; conditions: Lodderomyces parapsilosis, cgmcc 2.3989, 48 h
Method in brief: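 Modified CLSI M27-A2 broth microdilution. Yeast were suspended in MOPS-buffered RPMI 1640 at a final (0.5−1) × 10^3 CFU/mL and mixed 1:1 with peptide serially diluted in 0.2% BSA. Plates were incubated 48 h at 28 °C and read at A492. MIC is the lowest concentration giving 95% inhibition. Run in triplicate with three biological replicates.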

Candida albicans [14] = test: Fungicidal activity against Candida albicans SP3903 after 96 hrs; type: functional; conditions: SP3903, 96 h, read-out: MFC99.9
Method in brief: (§4)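 After the 48 h, 28 °C broth microdilution in MOPS-buffered RPMI 1640 (inoculum (0.5−1) × 10^3 CFU/mL), 50 μL from each well was plated on YM agar for a further 48 h at 28 °C. MFC is the lowest concentration killing at least 99.9% of cells. Triplicate, three biological replicates.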

Candida albicans [15] = test: Fungicidal activity against Candida albicans SP3902 after 96 hrs; type: functional; conditions: SP3902, 96 h, read-out: MFC99.9; method in brief: as §4
Candida albicans [16] = test: Fungicidal activity against Candida albicans SP3876 after 96 hrs; type: functional; conditions: SP3876, 96 h, read-out: MFC99.9; method in brief: as §4
Candida albicans [17] = test: Fungicidal activity against fluconazole-resistant Candida albicans 56214 after 96 hrs; type: functional; conditions: Candida albicans, 56214, 96 h; read-out: MFC99.9; method in brief: as §4
Candida albicans [18] = test: Fungicidal activity against fluconazole-resistant Candida albicans 17546 after 96 hrs; type: functional; conditions: Candida albicans, 17546, 96 h; read-out: MFC99.9; method in brief: as §4
Candida parapsilosis [19] = test: Fungicidal activity against Candida parapsilosis cgmcc 2.3989 after 96 hrs; type: functional; conditions: Lodderomyces parapsilosis, cgmcc 2.3989, 96 h; read-out: MFC99.9
Method in brief: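 Wells from the 48 h, 28 °C RPMI 1640/MOPS microdilution plates were plated on YM agar and incubated a further 48 h at 28 °C. MFC is the lowest concentration killing at least 99.9% of cells. Run in triplicate with three biological replicates.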

Erythrocyte = test: Hemolytic activity in human RBC after 1 hr; type: ADME, cell-based
Method in brief: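 Fresh human erythrocytes, diluted 10-fold in PBS pH 7.4, were mixed with equal volumes of peptide and held 1 h at 37 °C. After centrifugation at 1000g, supernatant hemoglobin was read at 576 nm. PBS set 0% and 0.1% Triton X-100 set 100% lysis. MHC is the concentration causing 10% hemolysis. At least three experiments were run, each in technical triplicate.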

Candida albicans [20] = test: Antifungal activity against Candida albicans cgmcc 2.2086 in presence of NaCl by broth dilution method; type: functional
Candida albicans [21] = test: Antifungal activity against Candida albicans cgmcc 2.2086 in presence of KCl by broth dilution method; type: functional
Candida albicans [22] = test: Antifungal activity against Candida albicans cgmcc 2.2086 in presence of NH4Cl by broth dilution method; type: functional
Candida albicans [23] = test: Antifungal activity against Candida albicans cgmcc 2.2086 in presence of CaCl2 by broth dilution method; type: functional
Candida albicans [24] = test: Antifungal activity against Candida albicans cgmcc 2.2086 in presence of ZnCl2 by broth dilution method; type: functional
Candida albicans [25] = test: Antifungal activity against Candida albicans cgmcc 2.2086 in presence of FeCl3 by broth dilution method; type: functional
Candida albicans [26] = test: Fungicidal activity against Candida albicans 58288 after 96 hrs; type: functional; conditions: Candida albicans, 58288, 96 h; read-out: MFC99.9; method in brief: as §4
[27] = Cytotoxicity against HEK293T cells assessed as cell viability at 2 to 64 uM after 24 hrs by MTT assay relative to control; type: cell-based, HEK-293T; conditions: human, read-out: Activity
Method in brief: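 MTT viability assay. RAW264.7 or HEK293T cells at (1.0−2.0) × 10^5 per well were exposed to a peptide concentration series for 24 h at 37 °C in 5% CO2. MTT was then added at 0.5 mg/mL final for 4 h; formazan was dissolved in DMSO and read at 570 nm. Results average three independent trials.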

Escherichia coli [28] = test: Antibacterial activity against Escherichia coli ATCC 25922 after 18 hrs in presence of NaCl by broth dilution method; type: functional; conditions: ATCC 25922, 18 h
Escherichia coli [29] = test: Antibacterial activity against Escherichia coli ATCC 25922 after 18 hrs in presence of CaCl2 by broth dilution method; type: functional; conditions: ATCC 25922, 18 h
Escherichia coli [30] = test: Antibacterial activity against Escherichia coli ATCC 25922 after 18 hrs in presence of FeCl3 by broth dilution method; type: functional; conditions: ATCC 25922, 18 h

| Molecule | MIC95 (Escherichia coli [1]) | MIC95 (Salmonella typhimurium [2]) | MIC95 (Staphylococcus aureus [3]) | MBC (Escherichia coli [4]) | MBC (Escherichia coli [5]) | MBC (Salmonella typhimurium [6]) | MBC [7] | MBC (Staphylococcus aureus [8]) | MBC [9] | MIC95 (Candida albicans [10]) | MIC95 (Candida albicans [11]) | MIC95 (Candida albicans [12]) | MIC95 (Candida parapsilosis [13]) | MFC (Candida albicans [14]) | MFC (Candida albicans [15]) | MFC (Candida albicans [16]) | MFC (Candida albicans [17]) | MFC (Candida albicans [18]) | MFC (Candida parapsilosis [19]) | HC10 (Erythrocyte) | also measured |
| --- | --- | --- | --- | --- | --- | --- | --- | --- | --- | --- | --- | --- | --- | --- | --- | --- | --- | --- | --- | --- | --- |
| CC[C@H](C)[C@H](NC(=O)CN)C(=O)NCC(=O)N[C@@H](C)C(=O)N[C@H](C(=O)N[C@@H](CC(C)C)C(=O)N[C@@H](CCCCN)C(=O)N[C@H](C(=O)N[C@@H](CC(C)C)C(=O)N[C@H](C(=O)N[C@H](C(=O)NCC(=O)N[C@@H](CC(C)C)C(=O)N1CCC[C@H]1C(=O)N[C@@H](C)C(=O)N[C@@H](CC(C)C)C(=O)N[C@H](C(=O)N[C@@H](CO)C(=O)N[C@@H](Cc1c[nH]c2ccccc12)C(=O)N[C@H](C(=O)N[C@@H](CCCCN)C(=O)N[C@@H](CCCNC(=N)N)C(=O)N[C@@H](CCCCN)C(=O)N[C@@H](CCCNC(=N)N)C(=O)N[C@@H](CCC(N)=O)C(=O)N[C@@H](CCC(N)=O)C(N)=O)[C@@H](C)CC)[C@@H](C)CC)[C@@H](C)O)[C@@H](C)O)C(C)C)C(C)C [MELITTIN] | 2 µM (≈ 5.69 µg/mL) | 1 µM (≈ 2.85 µg/mL) | 8 µM (≈ 22.8 µg/mL) | 2 µM (≈ 5.69 µg/mL) | 2 µM (≈ 5.69 µg/mL) | 2 µM (≈ 5.69 µg/mL) | 2 µM (≈ 5.69 µg/mL) | 8 µM (≈ 22.8 µg/mL) | 1 µM (≈ 2.85 µg/mL) | 2 µM (≈ 5.69 µg/mL) | 4 µM (≈ 11.4 µg/mL) | 4 µM (≈ 11.4 µg/mL) | 2 µM (≈ 5.69 µg/mL) | 4 µM (≈ 11.4 µg/mL) | 2 µM (≈ 5.69 µg/mL) | 4 µM (≈ 11.4 µg/mL) | 4 µM (≈ 11.4 µg/mL) | 8 µM (≈ 22.8 µg/mL) | 2 µM (≈ 5.69 µg/mL) | 0.25 µM | MIC (Candida albicans [20]): 8 µM; MIC (Candida albicans [21]): 4 µM; MIC (Candida albicans [22]): 4 µM; MIC (Candida albicans [23]): 8 µM; MIC (Candida albicans [24]): 4 µM; MIC (Candida albicans [25]): 4 µM; MFC (Candida albicans [26]): 4 µM (≈ 11.4 µg/mL) |
| H-FFRRFRRFF-NH2 | 8 µM | 4 µM | 8 µM | 8 µM | 16 µM | 8 µM | 64 µM | 32 µM | 8 µM | 32 µM | 16 µM | 16 µM | > 64 µM | 16 µM | 32 µM | 32 µM | 32 µM | 8 µM | > 64 µM | > 128 µM | viability at 24 h, up to 64 µM [27]: 70 to 80%; MIC (Escherichia coli [28]): 8 µM; MIC (Escherichia coli [29]): 32 µM; MIC (Escherichia coli [30]): 8 µM; MIC (Candida albicans [20]): 16 µM; MIC (Candida albicans [21]): 16 µM; MIC (Candida albicans [22]): 8 µM; MIC (Candida albicans [23]): 32 µM; MIC (Candida albicans [24]): 32 µM; MIC (Candida albicans [25]): 32 µM; MFC (Candida albicans [26]): 32 µM |
| H-RWWRRWRRWWR-NH2 | 8 µM | 8 µM | 4 µM | 16 µM | 8 µM | 32 µM | 8 µM | 8 µM | 8 µM | 4 µM | 4 µM | 4 µM | 16 µM | 2 µM | 4 µM | 2 µM | 8 µM | 4 µM | 32 µM | > 128 µM | MIC (Escherichia coli [28]): 16 µM; MIC (Escherichia coli [29]): 32 µM; MIC (Escherichia coli [30]): 16 µM; MIC (Candida albicans [20]): 16 µM; MIC (Candida albicans [21]): 8 µM; MIC (Candida albicans [22]): 4 µM; MIC (Candida albicans [23]): 8 µM; MIC (Candida albicans [24]): 4 µM; MIC (Candida albicans [25]): 4 µM; MFC (Candida albicans [26]): 8 µM |
| H-WWRRWRRWW-NH2 | 4 µM | 8 µM | 4 µM | 32 µM | 8 µM | 16 µM | 16 µM | 16 µM | 8 µM | 8 µM | 4 µM | 8 µM | 32 µM | 4 µM | 8 µM | 4 µM | 8 µM | 4 µM | 64 µM | > 128 µM | MIC (Escherichia coli [28]): 8 µM; MIC (Escherichia coli [29]): 32 µM; MIC (Escherichia coli [30]): 4 µM; MIC (Candida albicans [20]): 16 µM; MIC (Candida albicans [21]): 16 µM; MIC (Candida albicans [22]): 8 µM; MIC (Candida albicans [23]): 16 µM; MIC (Candida albicans [24]): 8 µM; MIC (Candida albicans [25]): 8 µM; MFC (Candida albicans [26]): 8 µM |
